pIC50: −log10 of the molar value. Active and inactive are the calls of the source. No cut-off for these calls is given here.
Experiments:
A549 = assay: Cytotoxicity against human A549 cells incubated for 24 hrs by sulforhodamine B assay; type: functional, cell-based; conditions: A549, 24 h
HeLa [1] = assay: Cytotoxicity against human HeLa cells incubated for 24 hrs by sulforhodamine B assay; type: functional, cell-based
HCT-116 = assay: Cytotoxicity against human HCT116 cells incubated for 24 hrs by sulforhodamine B assay; type: functional, cell-based; conditions: HCT-116, 24 h
[2] = target: DNA topoisomerase 2-alpha (Homo sapiens) (UniProt P11388); assay: Inhibition of human topoisomerase 2 assessed as reduction in ATP-dependent kDNA decatenation at 100 uM incubated for 30 mins by ethidium bromide staining based electrophoresis method
DNA topoisomerase 2-alpha (Homo sapiens), sequence (P11388 whole entry): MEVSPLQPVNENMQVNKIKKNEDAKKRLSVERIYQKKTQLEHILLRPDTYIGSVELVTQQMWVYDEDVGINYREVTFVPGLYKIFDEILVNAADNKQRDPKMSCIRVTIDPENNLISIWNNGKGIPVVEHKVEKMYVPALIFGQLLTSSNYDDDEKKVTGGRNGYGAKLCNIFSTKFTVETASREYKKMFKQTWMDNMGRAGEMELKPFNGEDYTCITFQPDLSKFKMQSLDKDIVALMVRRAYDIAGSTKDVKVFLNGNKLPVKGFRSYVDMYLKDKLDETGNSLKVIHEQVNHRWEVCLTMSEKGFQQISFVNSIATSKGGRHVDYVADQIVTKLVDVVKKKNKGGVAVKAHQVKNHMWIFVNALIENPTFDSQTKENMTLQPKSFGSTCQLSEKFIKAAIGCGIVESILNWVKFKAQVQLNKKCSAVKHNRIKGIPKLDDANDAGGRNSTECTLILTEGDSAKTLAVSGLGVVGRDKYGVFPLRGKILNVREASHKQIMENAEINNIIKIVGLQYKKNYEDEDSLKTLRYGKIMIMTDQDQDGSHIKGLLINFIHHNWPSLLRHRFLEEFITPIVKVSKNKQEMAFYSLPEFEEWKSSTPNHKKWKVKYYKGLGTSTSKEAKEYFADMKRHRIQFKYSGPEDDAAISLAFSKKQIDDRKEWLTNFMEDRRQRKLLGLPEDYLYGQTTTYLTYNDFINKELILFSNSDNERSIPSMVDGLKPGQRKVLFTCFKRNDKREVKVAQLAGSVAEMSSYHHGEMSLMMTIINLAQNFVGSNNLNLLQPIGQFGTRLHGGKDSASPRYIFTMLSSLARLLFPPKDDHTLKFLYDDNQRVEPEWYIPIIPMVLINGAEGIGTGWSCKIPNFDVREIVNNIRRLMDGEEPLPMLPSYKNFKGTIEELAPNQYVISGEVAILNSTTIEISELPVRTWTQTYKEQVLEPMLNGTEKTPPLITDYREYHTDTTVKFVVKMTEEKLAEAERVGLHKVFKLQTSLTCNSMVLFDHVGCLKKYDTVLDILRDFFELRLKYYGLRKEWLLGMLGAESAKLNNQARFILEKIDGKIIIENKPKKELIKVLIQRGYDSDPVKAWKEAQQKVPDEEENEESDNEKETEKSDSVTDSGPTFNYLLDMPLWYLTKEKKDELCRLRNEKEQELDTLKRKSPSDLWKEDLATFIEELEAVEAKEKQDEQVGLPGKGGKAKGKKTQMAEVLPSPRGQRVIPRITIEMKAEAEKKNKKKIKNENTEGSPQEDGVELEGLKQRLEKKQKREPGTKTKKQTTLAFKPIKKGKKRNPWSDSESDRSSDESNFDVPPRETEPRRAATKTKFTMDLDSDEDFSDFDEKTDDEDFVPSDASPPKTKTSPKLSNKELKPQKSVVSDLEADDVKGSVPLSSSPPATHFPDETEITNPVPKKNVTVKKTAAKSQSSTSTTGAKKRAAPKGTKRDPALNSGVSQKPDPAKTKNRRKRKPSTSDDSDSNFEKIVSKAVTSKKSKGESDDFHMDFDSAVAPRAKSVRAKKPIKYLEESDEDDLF

Bos taurus [3] = species: Bos taurus; assay: Inhibition of calf thymus topoisomerase 1 assessed as reduction in relaxation of supercoiled pBR322 DNA at 100 uM incubated for 30 mins by ethidium bromide staining based electrophoresis method
In short: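 Calf thymus topo I (0.1 unit) incubated with 0.5 μg supercoiled pBR322 DNA and compound for 30 min at 37 °C in topo I buffer with 0.01% BSA, 20 μL total. Reaction stopped with SDS/loading dye. Samples run on 0.8% agarose in TAE, 35 min at 120 V, then stained with ethidium bromide and imaged under UV.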

HeLa [4] = assay: Induction of apoptosis in human HeLa cells assessed as early apoptotic cells level at 10 uM incubated for 24 hrs by annexin V-FITC and propidium iodide staining based flow cytometry (reference value: 0.72%); type: functional
In short: (§1)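 HeLa cells seeded at 1 × 10^6 per well and exposed to compound at 10 μM for 24 h. Cells then treated with cold PBS and resuspended in binding buffer. Annexin V-FITC added, followed by 15 min at 4 °C in the dark. Apoptotic cells quantified by annexin V/PI double staining.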

HeLa [5] = assay: Induction of apoptosis in human HeLa cells at 10 uM incubated for 24 hrs by annexin V-FITC and propidium iodide staining based flow cytometry; type: functional; in short: as §1
HeLa [6] = assay: Induction of apoptosis in human HeLa cells assessed as late apoptotic cells level at 10 uM incubated for 24 hrs by annexin V-FITC and propidium iodide staining based flow cytometry (reference value: 1.81%); type: functional; in short: as §1
Calf thymus DNA = assay: Binding affinity to calf thymus DNA assessed as induction of conformational changes at 20 uM by CD spectroscopy; type: nucleic-acid assay; conditions: Bos taurus
In short: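 ct-DNA in 20 mM Tris–HCl pH 7.4, concentration set from molar absorption coefficient 6600 M−1 cm−1, A260/A280 above 1.8; 100 μM DNA with 20 μM compound for 2 h at 25 °C; CD spectra recorded 200–400 nm in 1 cm quartz cell.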

Bos taurus [7] = species: Bos taurus; assay: Inhibition of calf thymus topoisomerase 1 assessed as reduction in relaxation of supercoiled pBR322 DNA at 200 uM incubated for 30 mins by ethidium bromide staining based electrophoresis method
In short: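 Calf thymus topo I, 0.1 units, with 0.5 µg supercoiled pBR322 DNA and compound in topo I buffer with 0.01% BSA, 20 µL total. Incubated 30 min at 37 °C. Reaction stopped with 10% SDS plus loading dye. Run on 0.8% agarose gel in TAE, 35 min at 120 V. Gel stained with ethidium bromide and imaged under UV.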

For `CCCCN1C(=O)c2cccc3c(NCCN4CCCNCCNCCCNCC4)ccc(c23)C1=O`, the pIC50 (A549) was 4.41, the pIC50 (HeLa [1]) was 4.72 and the pIC50 (HCT-116) was 4.53.
`CN(C)CCN1C(=O)c2cccc3cc(N)cc(c23)C1=O` [AMONAFIDE] was tested, and the inhibition [2] was “Active”, the pIC50 (HeLa [1]) was 5.02 and the inhibition (Bos taurus [3]) was “Active”.
For `CCCCCCCCCCCCNc1ccc2c3c(cccc13)C(=O)N(CCCN1CCCNCCNCCCNCC1)C2=O`, the Activity (HeLa [4]) was 59.52%, the pIC50 (A549) was 4.80 and the inhibition [2] was “Active”. The Activity (HeLa [5]) was greater than 90%, the pIC50 (HeLa [1]) was 5.03 and the Activity (HeLa [6]) was 32.47%. The inhibition (Bos taurus [3]) was “Active” and the pIC50 (HCT-116) was 4.89.
Work on `CNc1ccc2c3c(cccc13)C(=O)N(CCCN1CCCNCCNCCCNCC1)C2=O` yielded a pIC50 (A549) of less than 4.30, a pIC50 (HeLa [1]) of less than 4.30 and a pIC50 (HCT-116) of less than 4.30.
`CCCCCCCCCCCCN1C(=O)c2cccc3c(NCCN4CCCNCCNCCCNCC4)ccc(c23)C1=O` was tested, and the Activity (HeLa [4]) was 86.4%, the pIC50 (A549) was 4.73 and the inhibition [2] was “Active”. It also gave an Activity (HeLa [5]) greater than 90%, a pIC50 (HeLa [1]) of 4.93 and an Activity (HeLa [6]) of 13.54%. For the same molecule, the inhibition (Bos taurus [3]) was “Active” and the pIC50 (HCT-116) was 4.74.
In the case of `CCCCCCCCNc1ccc2c3c(cccc13)C(=O)N(CCCN1CCCNCCNCCCNCC1)C2=O`, the Activity (HeLa [4]) was 1.49%, the pIC50 (A549) was 4.94 and the inhibition [2] was “Active”. The Activity (Calf thymus DNA) was “Active”, the Activity (HeLa [5]) was greater than 90% and the pIC50 (HeLa [1]) was 5.08. The Activity (HeLa [6]) was 98.46%, the inhibition (Bos taurus [3]) was “Active” and the pIC50 (HCT-116) was 5.09.
`CCCCNc1ccc2c3c(cccc13)C(=O)N(CCCN1CCCNCCNCCCNCC1)C2=O` gave a pIC50 (A549) of less than 4.30, a pIC50 (HeLa [1]) of less than 4.30 and a pIC50 (HCT-116) of less than 4.30.
`COc1cccc2c1C(=O)c1c(O)c3c(c(O)c1C2=O)C[C@@](O)(C(=O)CO)C[C@@H]3O[C@H]1C[C@H](N)[C@H](O)[C@H](C)O1` was tested, and the inhibition [2] was “Active”.
In the case of `CCCCCCCCN1C(=O)c2cccc3c(NCCN4CCCNCCNCCCNCC4)ccc(c23)C1=O`, the Activity (HeLa [4]) was 39.47%, the pIC50 (A549) was 4.80 and the inhibition [2] was “Active”. The Activity (HeLa [5]) was greater than 90%, the pIC50 (HeLa [1]) was 4.99 and the Activity (HeLa [6]) was 60.48%. The inhibition (Bos taurus [3]) was “Active” and the pIC50 (HCT-116) was 4.78.
Work on `CN1C(=O)c2cccc3c(NCCN4CCCNCCNCCCNCC4)ccc(c23)C1=O` yielded a pIC50 (A549) of 4.46, a pIC50 (HeLa [1]) of 4.86 and a pIC50 (HCT-116) of 4.47.
`C1CNCCNCCCNCCNC1` showed a pIC50 (A549) of less than 4.30, a pIC50 (HeLa [1]) of less than 4.30 and a pIC50 (HCT-116) of less than 4.30.
`CC[C@@]1(O)C(=O)OCc2c1cc1n(c2=O)Cc2cc3ccccc3nc2-1` was tested, and the inhibition (Bos taurus [7]) was “Active”.

From ChEMBL document CHEMBL3600298, “Antiproliferative and apoptosis-inducing activities of novel naphthalimide-cyclam conjugates through dual topoisomerase (topo) I/II inhibition” (Bioorg Med Chem, 2015)
